Reference: ChEMBL document CHEMBL1158527, “Identification of novel allosteric nonpeptidergic inhibitors of the human cytomegalovirus-encoded chemokine receptor US28” (Bioorg Med Chem, 2010)

Columns and labels:
[1] = Displacement of [125I]CCL5 from HCMV US28 receptor; parameters: species or system Human betaherpesvirus 5
Method in brief: (§1)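 Allosteric inhibition of chemokine binding to US28 was measured by ¹²⁵I-CCL5 radioligand binding. IC50 values (mean and interval) came from competition curves. Single-point data give percent inhibition of CCL5 binding at 10 µM compound. All runs were in triplicate and repeated at least three times.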

Human betaherpesvirus 5 [2] = experiment: Activity at HCMV US28 receptor assessed as receptor-mediated inositol phosphate response at 10 uM
Method in brief: (§2)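 Compounds were tested against ligand-independent (constitutive) US28-driven inositol phosphate production, measured as InsP accumulation. EC50 values (mean and interval) came from dose–response curves. Single-point data give percent inhibition of constitutive signaling at 10 µM compound. All runs were in triplicate and repeated at least three times.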

[3] = Activity at HCMV US28 receptor assessed as receptor-mediated inositol phosphate response; parameters: species or system Human betaherpesvirus 5; method in brief: as §2
Human betaherpesvirus 5 [4] = experiment: Displacement of [125I]CCL5 from HCMV US28 receptor at 10 uM; method in brief: as §1

| SMILES | IC50 [1] [µM] | Activity (Human betaherpesvirus 5 [2]) [%] | EC50 [3] [µM] | Activity (Human betaherpesvirus 5 [4]) [%] |
| --- | --- | --- | --- | --- |
| CN1CCN(CCCN2Cc3ccccc3CCc3ccccc32)CC1 | 4.9 | 3 |  |  |
| COc1ccccc1CC1Cc2ccccc2C1N (stereo not drawn) | 37.3 |  | 42.7 |  |
| OC1(c2ccc(Cl)cc2)CCCN(CCCN2Cc3ccccc3CCc3ccccc32)C1 (stereo not drawn) | 0.9 |  | 3.9 |  |
| NC1c2ccccc2CCCC1Cc1ccc(Cl)cc1Cl (stereo not drawn) | 11.8 | 26 |  |  |
| OC1(c2ccc(Cl)cc2)CCN(C2c3ccccc3CC2Cc2ccc(Cl)cc2Cl)CC1 (stereo not drawn) | 11 |  | 6 |  |
| CC(=O)Nc1ccc(CC2Cc3ccccc3C2N)cc1 (stereo not drawn) | > 100 |  | > 100 |  |
| CC(Cc1ccc(Cl)cc1)NCCC1=C2C=CC=CC2Sc2ccccc21 (stereo not drawn) | 2.6 | 21 |  |  |
| CN1[C@@H]2CC[C@H]1C[C@@H](OC1c3ccccc3CCc3ccccc31)C2 |  | 0 |  | 15 |
| Clc1ccc(CC2Cc3ccccc3C2N2CCCCC2)c(Cl)c1 (stereo not drawn) | 13.4 |  | 2.6 |  |
| NC(CCc1ccccc1)c1ccc(Cl)c(Cl)c1 (stereo not drawn) |  | 34 |  | 5 |
| N=C(N)NCCN1C2CCC1CC(OC1c3ccccc3CCc3ccccc31)C2 (stereo not drawn) |  | 0 |  | 34 |
| Clc1ccc(C2=CCN(C3c4ccccc4CC3Cc3ccc(Cl)cc3Cl)CC2)cc1 (stereo not drawn) | > 100 |  | > 100 |  |
| O=C(CCN1CCN(CCO)CC1)N1Cc2ccccc2CCc2ccccc21 | > 100 | 0 |  |  |
| CC(Cc1ccccc1)NCCC1c2ccccc2CCc2ccccc21 (stereo not drawn) | 3.7 |  | 5.2 |  |
| CC(Cc1cccc(C(F)(F)F)c1)NCC=C(c1ccc(F)cc1)c1ccc(F)cc1 (stereo not drawn) |  | 38 |  | 39 |
| CN1CCN(C2c3ccccc3CC2Cc2ccc(Cl)cc2Cl)CC1 (stereo not drawn) | 8.1 |  | 12.1 |  |
| CC(Cc1cccc(C(F)(F)F)c1)NCCc1c2ccccc2nc2ccccc12 (stereo not drawn) | 5.5 | 34 |  |  |
| NC(CCc1ccc(Cl)c(Cl)c1)c1ccc(Cl)c(Cl)c1 (stereo not drawn) | 7.5 |  | 11.7 |  |
| OCCN1CCN(CCCN2Cc3ccccc3CCc3ccccc32)CC1 | 1.6 |  |  |  |
| OC1(c2ccc(Cl)cc2)CCN(CCCC(c2ccc(F)cc2)c2ccc(F)cc2)CC1 | 3 |  | 5.2 |  |
| Clc1ccc(CC2Cc3ccccc3C2N2CCN(c3ccccc3)CC2)c(Cl)c1 (stereo not drawn) | > 100 |  | > 100 |  |
| OC1(c2ccc(Cl)cc2)CCN(CCOC(c2ccccc2)c2ccc(F)cc2)CC1 (stereo not drawn) | 2.3 |  | 4.6 |  |
| OCCCCN1CCN(/C(=C/c2cccc(Cl)c2)c2ccccc2)CC1 |  | 0 |  | 13 |

| SMILES | IC50 [1] [µM] | Activity (Human betaherpesvirus 5 [2]) [%] | EC50 [3] [µM] | Activity (Human betaherpesvirus 5 [4]) [%] |
| --- | --- | --- | --- | --- |
| CN1CCN(C2=Nc3cc(Cl)ccc3Oc3ccccc32)CC1 |  | 22 |  | 19 |
| NC1c2ccccc2CC1Cc1ccccc1 (stereo not drawn) | 80.6 |  | > 100 |  |
| C=C[C@H]1CN2CC[C@@H]1C[C@H]2C(OC(=O)c1ccc(C)cc1)c1ccnc2ccccc12 (stereo partly drawn) | 0.3 |  |  |  |
| NCC1(c2ccc(Cl)cc2)CCN(CCCN2Cc3ccccc3CCc3ccccc32)CC1 | 1.6 |  | 7.6 |  |
| C1=Cc2ccccc2C(OC2CC3CCC(C2)N3C2CCCCC2)c2ccccc21 (stereo not drawn) | 8.3 |  | 5.8 |  |
| CCCCCCCCN1C2CCC1CC(OC1c3ccccc3CCc3ccccc31)C2 (stereo not drawn) | 5.6 |  | 4.9 |  |
| CN1CCN(C2Cc3ccccc3Sc3ccc(Cl)cc32)CC1 (stereo not drawn) [CLOROTEPINE] | 4.9 |  | 12.1 |  |
| NC1c2ccccc2CC1Cc1ccc(Cl)cc1Cl (stereo not drawn) | 9.5 |  | 11.1 |  |
| c1ccc(CCN2C3CCC2CC(OC2c4ccccc4CCc4ccccc42)C3)cc1 (stereo not drawn) | 11.9 |  | 4.3 |  |
| CN1CCN(CCC(=O)N2Cc3ccccc3CCc3ccccc32)CC1 | > 100 | 0 |  |  |
| OC1(c2ccc(Cl)cc2)CCN(CCOC(c2ccccc2)c2ccccc2)CC1 | 2.1 |  | 3.5 |  |
| CN1CCN(/C(=C/c2cccc(Cl)c2)c2ccccc2)CC1 |  | 20 |  | 13 |
| COc1ccc(CC2Cc3ccccc3C2N)c(OC)c1 (stereo not drawn) | > 100 |  | > 100 |  |
| N/C(CCN1C2CCC1CC(OC1c3ccccc3CCc3ccccc31)C2)=N\O (stereo not drawn) |  | 0 |  | 0 |
| CCCN1C2CCC1CC(OC1c3ccccc3C=Cc3ccccc31)C2 (stereo not drawn) |  | 0 |  | 18 |
| COc1ccc(CC2Cc3ccccc3C2N)cc1 (stereo not drawn) | > 100 |  | > 100 |  |
| CC(C)(C)c1ccc(C(OC(CN)c2ccccc2)c2ccccc2)cc1 (stereo not drawn) | 8.2 |  | 8.4 |  |
| Cc1ccc(CC2Cc3ccccc3C2N)c(C)c1 (stereo not drawn) | 17.7 |  | 13.7 |  |
| Clc1cccc(/C=C(\c2ccccc2)N2CCN(CCCCc3ccccc3)CC2)c1 |  | 18 |  | 47 |
| CSc1ccc2c(c1)C(OCCN1CCC(O)(c3ccc(Cl)cc3)CC1)Cc1ccccc1S2 (stereo not drawn) | 12.4 |  | 7.1 |  |
| NC1c2ccccc2CCC1Cc1ccc(Cl)cc1Cl (stereo not drawn) | 8.5 |  | 12.6 |  |
| CCN1CCN(C2=Nc3cc(Cl)ccc3Oc3ccccc32)CC1 |  | 0 |  | 38 |
| c1ccc(CN2C3CCC2CC(OC2c4ccccc4CCc4ccccc42)C3)cc1 (stereo not drawn) | 10.5 |  | 8.8 |  |

| SMILES | IC50 [1] [µM] | Activity (Human betaherpesvirus 5 [2]) [%] | EC50 [3] [µM] | Activity (Human betaherpesvirus 5 [4]) [%] |
| --- | --- | --- | --- | --- |
| CN1CCN(C2=Nc3ccccc3Oc3ccc(Cl)cc32)CC1 |  | 0 |  | 13 |
| Clc1ccc(CC2Cc3ccccc3C2NCc2ccccc2)c(Cl)c1 (stereo not drawn) | > 100 |  | > 100 |  |
| OC1(c2ccc(Cl)cc2)CCN(CCCN(Cc2ccccc2)c2ccccc2)CC1 | 4.1 |  | 3 |  |
| NCC(OC(c1ccccc1)c1ccc(Cl)cc1Cl)c1ccccc1 (stereo not drawn) | 9.2 |  | 10.2 |  |
| CCN1CCC[C@H]1CNC(=O)c1c(OC)ccc(I)c1O [IOLOPRIDE] | 0.3 |  |  |  |
| CC(C)N1C2CCC1CC(OC1c3ccccc3C=Cc3ccccc31)C2 (stereo not drawn) |  | 3 |  | 13 |
| CN1CCN(C2=Nc3ccccc3Sc3ccc(Cl)cc32)CC1 |  | 0 |  | 28 |
| CC(Cc1ccccc1)NCC=C1c2ccccc2CCc2ccccc21 (stereo not drawn) | 4.2 | 39 |  |  |
| CCN1C2CCC1CC(OC1c3ccccc3CCc3ccccc31)C2 (stereo not drawn) |  | 0 |  | 7 |
| CCc1ccccc1C1(OCCN(C)Cc2cccc(C)c2)CCCCC1C (stereo not drawn) | 12.9 | 10 |  |  |
| CN1CCN(C2=Nc3cc(Cl)ccc3Sc3ccccc32)CC1 |  | 0 |  | 47 |
| CSc1ccc2c(c1)C(N1CCN(C)CC1)Cc1ccccc1S2 (stereo not drawn) [METITEPINE] | 0.41 |  | 7.6 |  |
| OC1(c2ccc(Cl)cc2)CCN(CCCN2Cc3ccccc3CCc3ccccc32)CC1 | 0.7 |  | 4.7 |  |
| OC1(c2ccc(Cl)cc2)CCN(CCCN(Cc2ccccc2)c2ccc(Cl)cc2)CC1 | 1.8 |  | 5 |  |
| OC1(c2ccc(Cl)cc2)CCN(CCCN(Cc2ccc(Cl)cc2)c2ccccc2)CC1 | 5.7 |  | 5.5 |  |
| N#CC(CCCN1CCC(O)(c2ccc(Cl)cc2)CC1)(c1ccccc1)c1ccccc1 [BERLEX COMPOUND] | 4.9 |  | 6.3 |  |
| COc1ccc(CC2Cc3ccccc3C2N)cc1C (stereo not drawn) | 59.7 |  | 16.4 |  |
| CN1CCN(C2=Nc3cc(Cl)ccc3Nc3ccccc32)CC1 |  | 11 |  | 47 |
| CCN1CCN(C2=Nc3cc(Cl)ccc3Nc3ccccc32)CC1 | 3.8 | 16 |  |  |
| CCCCN1CCN(C2=Nc3cc(Cl)ccc3Nc3ccccc32)CC1 | 4.7 | 19 |  |  |
| CC(Cc1ccccc1)NCCC1c2ccccc2-c2ccccc21 (stereo not drawn) | 5.2 |  | 10.9 |  |
| CC(Cc1ccccc1)NCC=C1c2ccccc2-c2ccccc21 (stereo not drawn) | 7 | 42 |  |  |
